According to ChEMBL document CHEMBL3085627 (J Med Chem, 2013):

Tests used:
D(2) dopamine receptor [1] = biological target: T1, D(2) dopamine receptor (Homo sapiens, UniProt P14416); assay: Displacement of [3H]-spiperone from human dopamine D2L receptor expressed in CHO cell membranes after 3 hrs by liquid scintillation counting analysis
Method in brief: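 Competition against the radiolabeled antagonist [3H]spiperone at human D2L receptor in FlpIn CHO cell membranes. Affinity is reported as Ki.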

D(2) dopamine receptor [2] = biological target: T1, D(2) dopamine receptor; assay: Agonist activity at human dopamine D2L receptor expressed in CHO […] assessed as inhibition of forskolin-stimulated cAMP production after 30 mins by Alphascreen assay; format: functional, cell-based
Method in brief: (§1)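 Concentration-response curves are fitted to the operational model of agonism to derive functional affinity (pKA) and efficacy (τ). The transduction coefficient log(τ/KA) is calculated per pathway, and bias is expressed as ΔΔlog(τ/KA). Statistical comparison uses Student's t-test.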

D(2) dopamine receptor [3] = biological target: T1, D(2) dopamine receptor; assay: Agonist activity at human dopamine D2L receptor expressed in CHO […] assessed as phosphorylation of ERK1/2 by Alphascreen assay; format: cell-based; method in brief: as §1
D(2) dopamine receptor [4] = biological target: T1, D(2) dopamine receptor; details: CHO

T1 sequence (P14416 whole entry): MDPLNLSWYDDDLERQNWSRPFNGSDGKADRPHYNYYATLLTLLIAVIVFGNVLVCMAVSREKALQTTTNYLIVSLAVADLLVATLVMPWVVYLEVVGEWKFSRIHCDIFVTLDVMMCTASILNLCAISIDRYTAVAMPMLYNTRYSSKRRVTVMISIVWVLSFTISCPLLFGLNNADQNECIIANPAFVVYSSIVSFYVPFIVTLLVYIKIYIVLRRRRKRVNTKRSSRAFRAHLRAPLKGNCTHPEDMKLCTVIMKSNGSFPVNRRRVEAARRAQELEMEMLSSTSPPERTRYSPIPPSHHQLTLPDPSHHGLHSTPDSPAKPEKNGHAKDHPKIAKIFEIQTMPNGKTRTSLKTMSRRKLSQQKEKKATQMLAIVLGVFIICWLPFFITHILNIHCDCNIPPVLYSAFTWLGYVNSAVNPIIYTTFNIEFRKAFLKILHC

SMILES | Ki (D(2) dopamine receptor [1]) [nM] | pKA (D(2) dopamine receptor [2]) | pKA (D(2) dopamine receptor [3]) | KiH (D(2) dopamine receptor [4]) [nM] | KiL (D(2) dopamine receptor [4]) [µM]
CC(C)(C)OC(=O)NC[C@H]1CC[C@H](CN2CCN(c3cccc(Cl)c3Cl)CC2)CC1 | 148 | 6.95 | 6.86 |  | 
CC(C)(C)OC(=O)N[C@H]1CC[C@H](CCN2CCN(c3cccc(Cl)c3Cl)CC2)CC1 |  | 7.11 | 7.51 |  | 
CN(C)C(=O)NC[C@H]1CC[C@H](CN2CCN(c3cccc(Cl)c3Cl)CC2)CC1 | 42.7 | 6.92 | 7.56 |  | 
CC(C)(C)OC(=O)NC[C@H]1CC[C@H](CN2CCc3ccccc3C2)CC1 | 1150 | 6.82 | 6.69 |  | 
CC(C)(C)OC(=O)N[C@H]1CC[C@H](CCN2CCc3ccccc3C2)CC1 |  | 6.45 | 7.1 |  | 
CC(=O)N[C@H]1CC[C@H](CCN2CCc3ccc(C#N)cc3C2)CC1 | 23.4 |  |  |  | 
CC(C)(C)OC(=O)N[C@H]1CC[C@@H](CCN2CCN(c3cccc(Cl)c3Cl)CC2)CC1 |  | 6.73 | 6.79 |  | 
CC(C)(C)NC(=O)N[C@H]1CC[C@H](CCN2CCc3ccccc3C2)CC1 | 245 | 6.72 |  |  | 
CN(C)C(=O)N[C@H]1CC[C@H](CCN2CCN(c3cccc(Cl)c3Cl)CC2)CC1 |  |  | 7.61 |  | 
O=C(N[C@H]1CC[C@H](CCN2CCc3ccccc3C2)CC1)Oc1ccccc1 | 912 | 5.67 |  |  | 
CC(C)(C)OC(=O)N[C@H]1CC[C@H](CN2CCc3ccccc3C2)CC1 | 355 | 7.18 | 7.48 |  | 
CN(C)C(=O)N[C@H]1CC[C@@H](CCN2CCc3ccccc3C2)CC1 |  | 6.96 |  |  | 
CC(=O)N[C@H]1CC[C@H](CCN2CCc3ccccc3C2)CC1 |  | 6.85 |  |  | 
CC(C)(C)OC(=O)N[C@H]1CC[C@H](CCN2CCc3ccc([N+](=O)[O-])cc3C2)CC1 | 380 |  |  |  | 
CC(C)COC(=O)N[C@H]1CC[C@H](CCN2CCc3ccccc3C2)CC1 | 5250 | 6.05 |  |  | 
CC(C)(C)OC(=O)N[C@H]1CC[C@@H](CCN2CCc3ccccc3C2)CC1 |  | 7.34 |  |  | 
CC(C)OC(=O)N[C@H]1CC[C@H](CCN2CCc3ccccc3C2)CC1 | 1480 | 6.3 |  |  | 
CCOC(=O)N[C@H]1CC[C@H](CCN2CCc3ccccc3C2)CC1 |  | 7.23 |  |  | 
CC(C)(C)OC(=O)N[C@H]1CC[C@H](CCN2CCc3ccc(C#N)cc3C2)CC1 | 2240 | 6.81 |  |  | 
NCCc1ccc(O)c(O)c1 |  |  |  | 58 | 3.42
CC(C)(C)OC(=O)Nc1ccc(CCN2CCc3ccccc3C2)cc1 | 550 | 5.95 |  |  | 
CC(C)(C)OC(=O)N[C@H]1CC[C@H](CCN2CCCN(c3cccc(Cl)c3Cl)CC2)CC1 | 10.5 |  |  |  | 
CN(C)C(=O)N[C@H]1CC[C@H](CCN2CCc3ccccc3C2)CC1 |  | 7.19 |  |  | 
CC(C)(C)OC(=O)N[C@H]1CC[C@H](CN2CCN(c3cccc(Cl)c3Cl)CC2)CC1 | 309 | 6.27 | 5.43 |  | 
